Measured values taken from ChEMBL document CHEMBL2331220, “Benzimidazole clubbed with triazolo-thiadiazoles and triazolo-thiadiazines: new anticancer agents” (2013).

Experiments:
Assay type in all cases: functional
[1] = tested on: Hs-578T; experiment: Cytotoxicity against human Hs578T cells after 48 hrs by SRB assay
Procedure, shortened: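 NCI five-dose screen: cells preincubated 24 h at 37 °C, 5% CO₂, with time-zero plates TCA-fixed. Five 10-fold dilutions (0.01–100) were added and cells incubated for 48 h, then fixed in 10% TCA for 60 min at 4 °C. Staining used 0.4% SRB in 1% acetic acid, solubilised in 10 mM Tris, with A515 read. GI₅₀, TGI and LC₅₀ were derived from Tz, control and test absorbances.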

[2] = tested on: NCI-H522; experiment: Cytotoxicity against human NCI-H522 cells after 48 hrs by SRB assay; details: NCI-H522, 48 h
Procedure, shortened: (§1)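 NCI 60-line five-dose screen. Cells were preincubated 24 h at 37 °C under 5% CO2 and 100% humidity, and time-zero plates were TCA-fixed when compound was added. Five 10-fold concentrations (0.01–100) were tested for 48 h. Cells were fixed with cold TCA (final 10%, 60 min, 4 °C), stained with 0.4% SRB for 10 min, and read at 515 nm. GI50, TGI and LC50 came from growth-percentage formulas, with out-of-range values given as > or <.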

[3] = tested on: OVCAR-8; experiment: Cytotoxicity against human OVCAR8 cells after 48 hrs by SRB assay; details: OVCAR-8, 48 h; procedure, shortened: as §1
[4] = tested on: MOLT-4; experiment: Cytotoxicity against human MOLT4 cells after 48 hrs by SRB assay; details: MOLT-4, 48 h; procedure, shortened: as §1
[5] = tested on: RXF 393; experiment: Cytotoxicity against human RXF393 cells after 48 hrs by SRB assay; details: RXF 393, 48 h; procedure, shortened: as §1
[6] = read-out: LC50 (the source's name)
[7] = read-out: pLC50 (the source's name) (converted)

O=C(CCc1nnc2sc(-c3ccc(Cl)cc3Cl)nn12)c1nc2ccccc2[nH]1 was tested. Which GI50 ([1]; read-out: GI50) did it give?
The GI50 was 0.478 µM.

What about the CC50 [1, 6] of the same molecule?
Its CC50 is > 100 µM.

What about the GI50 ([1]; read-out: pGI50 (converted)) of the same molecule?
The GI50 was 0.479 µM.

And the CC50 [1, 7]?
The CC50 was > 100 µM.

What about the GI50 ([2]; read-out: GI50) of the same molecule?
Its GI50 is 1.28 µM.

What about the CC50 [2, 6] of the same molecule?
The CC50 was 6.82 µM.

And the TGI ([2]; read-out: TGI)?
Its TGI is 2.96 µM.

What about the GI50 ([2]; read-out: pGI50 (converted)) of the same molecule?
Its GI50 is 1.29 µM.

What about the CC50 [2, 7] of the same molecule?
Its CC50 is 6.76 µM.

And the TGI ([2]; read-out: pTGI (converted))?
The TGI was 2.95 µM.

What about the GI50 ([3]; read-out: GI50) of the same molecule?
Its GI50 is 2.58 µM.

And the LC50 (lethal concentration 50%) ([3]; read-out: LC50)?
Its LC50 (lethal concentration 50%) is > 100 µM.

What about the TGI ([3]; read-out: TGI) of the same molecule?
The TGI was > 100 µM.

And the GI50 ([3]; read-out: pGI50 (converted))?
Its GI50 is 2.57 µM.

And the LC50 (lethal concentration 50%) ([3]; read-out: pLC50 (converted))?
The LC50 (lethal concentration 50%) was > 100 µM.

What about the TGI ([3]; read-out: pTGI) of the same molecule?
The TGI was > 100 µM.

What about the GI50 ([4]; read-out: GI50) of the same molecule?
The GI50 was 0.282 µM.

And the CC50 [4, 6]?
Its CC50 is > 100 µM.

What about the TGI ([4]; read-out: TGI) of the same molecule?
Its TGI is > 100 µM.

And the GI50 ([4]; read-out: pGI50 (converted))?
Its GI50 is 0.282 µM.

And the CC50 [4, 7]?
Its CC50 is > 100 µM.

What about the TGI ([4]; read-out: pTGI) of the same molecule?
The TGI was > 100 µM.

And the GI50 ([5]; read-out: GI50)?
The GI50 was 0.674 µM.

And the CC50 [5, 6]?
The CC50 was 4.55 µM.

What about the TGI ([5]; read-out: TGI) of the same molecule?
Its TGI is 1.99 µM.

And the GI50 ([5]; read-out: pGI50 (converted))?
The GI50 was 0.676 µM.

And the CC50 [5, 7]?
Its CC50 is 4.57 µM.

What about the TGI ([5]; read-out: pTGI (converted)) of the same molecule?
Its TGI is 2 µM.
